Test [1] is described as follows: Her2 expression decrease, cell viability multiplex – SKBR3 breast tumor cells, AlphaScreen, ATP viability, primary screen (AID 461;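 active means Her2 level under about 52% in both replicate screens, with viability over 70% of control, limit read from the data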;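 on Her2 level: lower value means less Her2 protein in the cells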;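 on viability: percent of carrier control wells set as 100% viability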). The following applies: SKBR3 Her2 protein level, 18-24 h, measured here: SKBR3 viability, ATP luminescence, at 10 µM.
The target of test [2] is Receptor tyrosine-protein kinase erbB-2 (Homo sapiens) (UniProt P04626). Described as above. The following applies: 18-24 h, at 10 µM, stronger effect = lower value.
Test [3] in a line: reduced viability of SK-BR-3 breast cancer cells – cell-based, 24 h, human, pilot screen (AID 572;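 active means viability at or below 10% of carrier control in both of two separate runs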;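 further: compound exposure lasted between 18 and 24 h rather than exactly 24 h; 100% = carrier-treated control wells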). Conditions: SK-BR-3 viability, CellTiter-Glo luminescence, at 10 µM, stronger effect = lower value.
Test [4] in a line: HUVEC growth inhibition – cell-based, human, primary screen (AID 575;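 active means viability at or below 30% in both replicate assays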;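 further: 100% = median of untreated cell wells with 0.1% DMSO on each plate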). Conditions: HUVEC proliferation, CellTiter-Glo luminescence, 72 h; at 10 µM; stronger effect = lower value. Summed up:
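Assay system: Primary human umbilical vein endothelial cells | Quantity: 1250 cells per well | Medium: Supplemented EBM, 2% fetal bovine serum | Detection: CellTiter-Glo luminescence measuring cellular ATP | Read-out: % viability vs DMSO wells | Plate: Collagen-coated 384-well format | Times: 72 h exposure, 37 °C, 5% CO2, 30 min RT equilibration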

The nature of test [5]: H69AR cell proliferation blockers – human, duplicate replicates, primary screen (AID 580;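 active means viability at or under a set limit in both replicates, limit being median viability minus 3 SD, cut at about 48% in these data, passing the limit was not always enough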;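 further: 100% = mean luminescence of untreated wells and 0% = no signal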). Conditions: H69AR lung tumor cells viability, ATP luminescence, 72 h; at 10 µM; stronger effect = lower value.
A short description of test [6]: MRP1 drug-resistance reversers in H69AR cells – cell-based, doxorubicin co-treatment, pilot screen (AID 601;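 active means viability loss from added drug above about 55%, and viability with drug at most 40%, in both replicates, limit read from the data, passing the limit was not always enough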). Conditions: CellTiter-Glo, 72 h, at 10 µM; for differential viability (reversal): stronger effect = higher value.
Test [7] can be described thus: yeast transport mutant growth inhibition pilot in 384-well plates, post-Golgi transport modulator project (AID 636; in the data active means inhibition above about 31%). The following applies: absorbance 615 nm, about 18 h, stronger effect = higher value.
A short description of test [8]: growth suppression of yeast trafficking mutant, preliminary HTS, modulators of trafficking downstream of Golgi apparatus project, 1536-format plate, OD 615 nm (AID 637). The following applies: yeast transport mutant growth, absorbance 615 nm, 18 h; stronger effect = higher value.
Where [9] appears, read: H69AR cells + 2 uM doxorubicin, measured here: viability with 2 uM doxorubicin, stronger effect = lower value.
Setting [10] is: H69AR cells, compound alone cytotoxicity.

Activity calls are given as the source filed them. Unless noted, no stated cut-off is given here; in the data, active means inhibition above about 30%; inactive means the rest.

Chain of Receptor tyrosine-protein kinase erbB-2 (Homo sapiens) (P04626 whole entry, looked up): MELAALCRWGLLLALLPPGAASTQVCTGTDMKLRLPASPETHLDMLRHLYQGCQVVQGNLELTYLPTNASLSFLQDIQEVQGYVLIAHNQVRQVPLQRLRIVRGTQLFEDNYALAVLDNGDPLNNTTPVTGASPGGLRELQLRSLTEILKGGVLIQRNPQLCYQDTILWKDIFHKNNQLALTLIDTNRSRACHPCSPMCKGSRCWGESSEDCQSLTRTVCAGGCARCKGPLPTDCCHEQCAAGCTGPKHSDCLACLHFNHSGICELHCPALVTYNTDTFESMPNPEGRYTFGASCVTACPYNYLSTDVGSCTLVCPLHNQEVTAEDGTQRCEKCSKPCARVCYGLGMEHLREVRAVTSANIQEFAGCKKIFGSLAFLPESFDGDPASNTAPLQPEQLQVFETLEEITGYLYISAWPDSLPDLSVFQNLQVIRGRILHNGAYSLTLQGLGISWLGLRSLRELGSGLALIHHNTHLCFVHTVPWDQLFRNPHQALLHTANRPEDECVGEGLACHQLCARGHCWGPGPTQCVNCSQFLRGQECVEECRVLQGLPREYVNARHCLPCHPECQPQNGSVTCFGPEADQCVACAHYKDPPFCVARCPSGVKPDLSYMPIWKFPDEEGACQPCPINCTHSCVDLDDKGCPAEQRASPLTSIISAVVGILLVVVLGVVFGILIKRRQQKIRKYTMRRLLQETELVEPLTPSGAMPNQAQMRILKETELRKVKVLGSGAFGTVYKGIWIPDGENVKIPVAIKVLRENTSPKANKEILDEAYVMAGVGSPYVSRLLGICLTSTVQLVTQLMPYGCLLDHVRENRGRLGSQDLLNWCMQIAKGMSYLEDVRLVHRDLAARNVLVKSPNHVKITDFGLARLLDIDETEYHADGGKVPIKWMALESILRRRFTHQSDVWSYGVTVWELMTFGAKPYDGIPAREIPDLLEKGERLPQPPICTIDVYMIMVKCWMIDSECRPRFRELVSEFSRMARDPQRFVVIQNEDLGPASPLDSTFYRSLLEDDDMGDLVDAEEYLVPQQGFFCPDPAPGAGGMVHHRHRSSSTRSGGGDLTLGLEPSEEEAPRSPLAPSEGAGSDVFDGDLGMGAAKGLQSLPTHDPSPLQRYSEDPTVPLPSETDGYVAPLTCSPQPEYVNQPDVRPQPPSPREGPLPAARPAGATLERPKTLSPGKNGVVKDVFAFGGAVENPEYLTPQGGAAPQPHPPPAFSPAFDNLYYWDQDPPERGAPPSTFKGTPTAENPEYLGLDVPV

`C=CCNC(=O)CSc1ccc(Cl)cc1`: the viability in test [1] was 88.5%; in test [3], 88.5% (inactive); in test [4], 109% (inactive); in test [5] it was 81.4% (inactive); in test [6] (setting [9]) it was 88.8%; in test [6] (setting [10]), 81.4%. Moreover, in test [2], the Her2 level was 106% (inactive). In test [6] (H69AR cells + 2 uM doxorubicin), the differential viability (reversal) is -7.45% (inactive). The inhibition in test [7] was -4.21% (inactive); in test [8], 3.11% (inactive).
Turning to `CC1CN(C(=O)c2cc3cc(Cl)cc(Cl)c3oc2=O)CC(C)O1` (stereo not given), the viability in test [1] was 83.5%; in test [3], 83.5% (inactive); in test [4], 96.8% (inactive); in test [5], 92.4% (inactive); in test [6] (setting [9]) it was 87.7%; in test [6] (setting [10]), 92.4%. In addition, the Her2 level in test [2] was 102% (inactive). In addition, in test [6] (H69AR cells + 2 uM doxorubicin), the differential viability (reversal) was 4.73% (inactive). Further, the inhibition is -3.47% (inactive) in test [7] and 23.8% (inactive) in test [8].
In the case of `CCN(CCNC(=O)C1CCN(S(=O)(=O)CC)CC1)c1ccccc1`, the viability is 124% in test [1]; 124% (inactive) in test [3]; 112% (inactive) in test [4]; 95.7% (inactive) in test [5]; 89.4% in test [6] (setting [9]); 95.7% in test [6] (setting [10]). The Her2 level in test [2] is 92.5% (inactive). In addition, the differential viability (reversal) in test [6] (H69AR cells + 2 uM doxorubicin) is 6.31% (inactive). The inhibition in test [7] is -7.84% (inactive); in test [8], -8.33% (inactive).
With `CCCN(CCC)C(=O)CSc1nc2ccccc2c(=O)n1C1CCCC1`, the viability in test [1] was 136%; in test [3] it was 136% (inactive); in test [4], 87.2% (inactive); in test [5], 66.7% (inactive); in test [6] (setting [9]), 56.3%; in test [6] (setting [10]), 66.7%. The Her2 level in test [2] was 60.5% (inactive). Besides, in test [6] (H69AR cells + 2 uM doxorubicin), the differential viability (reversal) is 10.4% (inactive). In addition, the inhibition in test [7] is -3.68% (inactive); in test [8], -2.54% (inactive).
On to `COc1ccc(NC(=O)CN(c2ccc(C)cc2)S(C)(=O)=O)c(OC)c1`, for which the viability in test [1] was 90%; in test [3], 90% (inactive); in test [4], 84.8% (inactive); in test [5], 101% (inactive); in test [6] (setting [9]), 89.4%; in test [6] (setting [10]), 101%. Also, in test [2], the Her2 level is 118% (inactive). The differential viability (reversal) in test [6] (H69AR cells + 2 uM doxorubicin) is 11.9% (inactive). The results for the inhibition in test [7] and in test [8] were -2.63% (inactive) and -3.5% (inactive), respectively.
With `CC(C)(C)NC(=O)Cn1nnnc1-c1nonc1N`, the viability was 93% in test [1]; 93% (inactive) in test [3]; 109% (inactive) in test [4]; 105% (inactive) in test [5]; 91.3% in test [6] (setting [9]); 105% in test [6] (setting [10]). Also, in test [2], the Her2 level was 94.5% (inactive). Moreover, the differential viability (reversal) in test [6] (H69AR cells + 2 uM doxorubicin) was 13.3% (inactive). For the same molecule, the inhibition was -6.53% (inactive) in test [7] and 5.25% (inactive) in test [8].
With `CCOc1ccccc1N1CCN(c2nc(N)c(C#N)c(CC#N)c2C#N)CC1`, the viability was 108% in test [1]; 108% (inactive) in test [3]; 70.7% (inactive) in test [4]; 61.7% (inactive) in test [5]; 84.5% in test [6] (setting [9]); 61.7% in test [6] (setting [10]). Besides, the Her2 level in test [2] is 74.5% (inactive). For the same molecule, the differential viability (reversal) in test [6] (H69AR cells + 2 uM doxorubicin) is -22.8% (inactive). For the same molecule, the inhibition in test [7] was -4.34% (inactive); in test [8], 5.64% (inactive).
With `COCc1cc(C)nc(SCC(=O)Nc2cccc(C)c2C)c1C#N`, the viability is 103% in test [1]; 103% (inactive) in test [3]; 82.3% (inactive) in test [4]; 94.4% (inactive) in test [5]; 82.5% in test [6] (setting [9]); 94.4% in test [6] (setting [10]). The Her2 level in test [2] is 95.5% (inactive). Besides, the differential viability (reversal) in test [6] (H69AR cells + 2 uM doxorubicin) was 11.9% (inactive). For the same molecule, the inhibition is -3.16% (inactive) in test [7] and -0.48% (inactive) in test [8].
For `CCn1nccc1C(=O)Nc1cc(Cl)ccc1Cl`, the viability in test [1] is 102%; in test [3], 102% (inactive); in test [4], 89.3% (inactive); in test [5], 112% (inactive); in test [6] (setting [9]) it was 86.7%; in test [6] (setting [10]), 112%. For the same molecule, the Her2 level in test [2] is 97.5% (inactive). Besides, in test [6] (H69AR cells + 2 uM doxorubicin), the differential viability (reversal) is 24.9% (inactive). Further, the inhibition is -5.66% (inactive) in test [7] and -2% (inactive) in test [8].
As for `COc1ccc(CCn2c(NCCCN3CCOCC3)nc3c2c(=O)[nH]c(=O)n3C)cc1`, the viability in test [1] is 84.5%; in test [3], 84.5% (inactive); in test [4], 76.6% (inactive); in test [5] it was 87.3% (inactive); in test [6] (setting [9]), 86.9%; in test [6] (setting [10]) it was 87.3%. Moreover, the Her2 level in test [2] was 86% (inactive). Moreover, the differential viability (reversal) in test [6] (H69AR cells + 2 uM doxorubicin) is 0.365% (inactive). Moreover, the results for the inhibition in test [7] and in test [8] were 4.13% (inactive) and 30.3% (active), respectively.
Take `O=C(NC1CCCC1)c1ccc(S(=O)(=O)N2CCCC2)cc1`: the viability in test [1] is 107%; in test [3], 107% (inactive); in test [4] it was 103% (inactive); in test [5], 87.6% (inactive); in test [6] (setting [9]), 95%; in test [6] (setting [10]) it was 87.6%. Further, in test [2], the Her2 level was 120% (inactive). In test [6] (H69AR cells + 2 uM doxorubicin), the differential viability (reversal) was -7.37% (inactive). In addition, the figures for the inhibition in test [7] and in test [8] were -1.08% (inactive) and 0.83% (inactive), respectively.
With `Cc1ccc(S(=O)(=O)NCC2CCC(C(=O)NCCCN3CCOCC3)CC2)cc1` (stereo not given), the viability is 89.5% in test [1]; 89.5% (inactive) in test [3]; 92.7% (inactive) in test [4]; 88.6% (inactive) in test [5]; 96.6% in test [6] (setting [9]); 88.6% in test [6] (setting [10]). For the same molecule, the Her2 level in test [2] was 93% (inactive). Further, the differential viability (reversal) in test [6] (H69AR cells + 2 uM doxorubicin) is -8.07% (inactive). In addition, the inhibition in test [7] was -0.53% (inactive); in test [8], 24.9% (inactive).
`CCc1cc(C)cc(OCCNC(=O)c2ncn[nH]2)c1`: the viability in test [1] is 117%; in test [3], 117% (inactive); in test [4] it was 89.7% (inactive); in test [5], 90.8% (inactive); in test [6] (setting [9]), 81.1%; in test [6] (setting [10]), 90.8%. Further, the Her2 level in test [2] was 110% (inactive). Besides, in test [6] (H69AR cells + 2 uM doxorubicin), the differential viability (reversal) is 9.78% (inactive). For the same molecule, the inhibition was -3.95% (inactive) in test [7] and -1.29% (inactive) in test [8].
As to `O=C(NC1CCS(=O)(=O)C1)c1c(NC(=O)C2COc3ccccc3O2)sc2c1CCCC2` (stereo not given), the viability in test [1] was 67%; in test [3], 67% (inactive); in test [4], 45.3% (inactive); in test [5], 38.3% (active); in test [6] (setting [9]) it was 36%; in test [6] (setting [10]), 38.3%. Further, the Her2 level in test [2] is 69.5% (inactive). Also, the differential viability (reversal) in test [6] (H69AR cells + 2 uM doxorubicin) is 2.25% (inactive). Further, the inhibition in test [7] was -4.67% (inactive); in test [8] it was -1.61% (inactive).
Take `COc1ccc(-c2nnc(-c3cccs3)o2)cc1OC`: the viability in test [1] was 75%; in test [3] it was 75% (inactive); in test [4], 92.7% (inactive); in test [5] it was 94.6% (inactive); in test [6] (setting [9]), 93.5%; in test [6] (setting [10]), 94.6%. Further, the Her2 level in test [2] was 110% (inactive). Also, the differential viability (reversal) in test [6] (H69AR cells + 2 uM doxorubicin) was 1.17% (inactive). The inhibition in test [7] is -3.78% (inactive); in test [8], -3.93% (inactive).
Consider `COc1ccccc1-c1noc(-c2cccnc2)n1`, for which the viability in test [1] is 94%; in test [3] it was 94% (inactive); in test [4], 117% (inactive); in test [5], 92.3% (inactive); in test [6] (setting [9]) it was 91.4%; in test [6] (setting [10]), 92.3%. Moreover, in test [2], the Her2 level was 102% (inactive). Further, the differential viability (reversal) in test [6] (H69AR cells + 2 uM doxorubicin) is 0.91% (inactive). Moreover, the inhibition is -2.89% (inactive) in test [7] and -0.66% (inactive) in test [8].

For the origin of these results see PubChem BioAssay.
